From ChEMBL document CHEMBL1151785, “Oleanolic acid and its derivatives: new inhibitor of protein tyrosine phosphatase 1B with cellular activities” (Bioorg Med Chem, 2008) come the findings set out here.

The source made the active and inactive calls. The calls are words filed in the database; no cut-off is given here.

In assay [1] the target is T1, Tyrosine-protein phosphatase non-receptor type 1 (Homo sapiens, UniProt P18031).
T1 sequence (P18031 whole entry): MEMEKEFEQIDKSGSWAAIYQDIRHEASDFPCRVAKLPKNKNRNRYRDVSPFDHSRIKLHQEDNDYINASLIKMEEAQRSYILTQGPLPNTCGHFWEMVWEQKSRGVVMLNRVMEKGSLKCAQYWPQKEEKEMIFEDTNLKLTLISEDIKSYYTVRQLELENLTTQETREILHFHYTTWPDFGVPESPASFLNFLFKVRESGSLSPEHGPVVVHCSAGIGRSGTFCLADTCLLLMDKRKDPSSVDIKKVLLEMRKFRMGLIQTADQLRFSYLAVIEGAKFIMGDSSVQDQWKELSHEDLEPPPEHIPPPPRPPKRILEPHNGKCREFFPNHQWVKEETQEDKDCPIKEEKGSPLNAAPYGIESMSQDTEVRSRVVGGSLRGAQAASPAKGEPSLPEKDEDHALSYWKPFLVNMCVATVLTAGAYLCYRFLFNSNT
The assay can be described thus: Inhibition of PTP1B by pNPP assay.

Assay [2] concerns the target T2, Tyrosine-protein phosphatase non-receptor type 2 (Homo sapiens, UniProt P17706).
T2 sequence (P17706 whole entry): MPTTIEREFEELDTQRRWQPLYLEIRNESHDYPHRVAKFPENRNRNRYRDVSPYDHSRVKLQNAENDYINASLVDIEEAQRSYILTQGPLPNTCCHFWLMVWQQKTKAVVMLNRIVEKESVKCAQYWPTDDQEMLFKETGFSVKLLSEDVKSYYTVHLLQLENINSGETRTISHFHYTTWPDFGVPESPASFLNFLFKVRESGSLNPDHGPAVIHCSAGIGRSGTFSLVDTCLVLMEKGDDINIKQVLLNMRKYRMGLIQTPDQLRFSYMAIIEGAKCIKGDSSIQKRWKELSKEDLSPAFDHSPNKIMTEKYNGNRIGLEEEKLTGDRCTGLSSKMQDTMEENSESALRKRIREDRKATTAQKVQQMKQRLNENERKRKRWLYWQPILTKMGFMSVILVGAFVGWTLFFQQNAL
The assay can be described thus: Inhibition of TCPTP by pNPP assay.

The target of assay [3] is Tyrosine-protein phosphatase non-receptor type 6 (Homo sapiens, UniProt P29350). The assay can be described thus: Inhibition of human recombinant SHP1.
Assay [4] concerns the target Receptor-type tyrosine-protein phosphatase F (Homo sapiens, UniProt P10586). The assay can be described thus: Inhibition of human recombinant LAR.
Assay [5] addresses Receptor-type tyrosine-protein phosphatase alpha (Homo sapiens, UniProt P18433). Put plainly: Inhibition of human recombinant PTPalpha.
Assay [6] deals with Receptor-type tyrosine-protein phosphatase epsilon (Homo sapiens, UniProt P23469). Put plainly: Inhibition of human recombinant PTPepsilon.
Assay [7] can be described thus: Selectivity for PTP1B to human recombinant SHP1.
Assay [8] has as its target Insulin receptor (Homo sapiens) (UniProt P06213). The assay can be described thus: Increase in human IRbeta phosphorylation expressed in CHO cells. Type of assay: cell-based. Summed up: (§1)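 CHO cells stably carrying human insulin receptor were grown near-confluent, then starved 2 h in serum-free Ham's F-12. Compound was given for 3 h, followed by 10 nM insulin for 10 min. Lysates were run on 8% SDS-PAGE and western blotted for phospho-IR (Tyr1162/1163), phospho-Akt (Ser473) and β-actin, with ECL detection.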

The target of assay [9] is RAC-alpha serine/threonine-protein kinase (Homo sapiens) (UniProt P31749). The assay can be described thus: Increase in human Akt phosphorylation expressed in CHO cells. It counts as cell-based. Summed up:
as §1

Assay [10] deals with L6. Put plainly: Increase in glucose uptake in rat L6 cells after 3 hrs in absence of insulin. Type of assay: functional, cell-based. Summed up: (§2)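 Rat L6 myoblasts grown in α-DMEM with 10% FBS at 37 °C under 5% CO2, then differentiated in α-DMEM with 2% FBS. Used as myotubes on day 5 after 2 h serum-free starvation (0.2% BSA). Compound at 250 nM–2 µM for 3 h without insulin. 2-Deoxy[1,2-3H]glucose uptake measured over 10 min in HEPES saline, pH 7.4, 0.1 mM glucose. Lysate counts normalised to protein, given as % of basal/0.2% DMSO cells.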

The test system of assay [11] is L6. Put plainly: Increase in glucose uptake in rat L6 cells at 1 uM after 3 hrs in absence of insulin relative to basal. Type of assay: functional. Summed up:
as §2

Assay [12] has as its system L6. Put plainly: Increase in glucose uptake in rat L6 cells at 1 uM after 3 hrs in presence of insulin relative to basal. As to conditions: in the assay text read “after 2.5 hrs” for “after 3 hrs”. Type of assay: functional. Summed up: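 Differentiated rat L6 myotubes (day 5) were serum-starved 2 h, exposed to 1.0 µM compound for 2.5 h, then stimulated 30 min with 1, 10 or 100 nM insulin. 2-Deoxy[1,2-3H]glucose uptake was read over 10 min (0.1 mM glucose, HEPES saline pH 7.4). Radioactivity from 0.1% Triton lysates was normalised to protein and expressed relative to basal/DMSO-treated cells.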

Receptor-type tyrosine-protein phosphatase F, sequence (P10586 whole entry): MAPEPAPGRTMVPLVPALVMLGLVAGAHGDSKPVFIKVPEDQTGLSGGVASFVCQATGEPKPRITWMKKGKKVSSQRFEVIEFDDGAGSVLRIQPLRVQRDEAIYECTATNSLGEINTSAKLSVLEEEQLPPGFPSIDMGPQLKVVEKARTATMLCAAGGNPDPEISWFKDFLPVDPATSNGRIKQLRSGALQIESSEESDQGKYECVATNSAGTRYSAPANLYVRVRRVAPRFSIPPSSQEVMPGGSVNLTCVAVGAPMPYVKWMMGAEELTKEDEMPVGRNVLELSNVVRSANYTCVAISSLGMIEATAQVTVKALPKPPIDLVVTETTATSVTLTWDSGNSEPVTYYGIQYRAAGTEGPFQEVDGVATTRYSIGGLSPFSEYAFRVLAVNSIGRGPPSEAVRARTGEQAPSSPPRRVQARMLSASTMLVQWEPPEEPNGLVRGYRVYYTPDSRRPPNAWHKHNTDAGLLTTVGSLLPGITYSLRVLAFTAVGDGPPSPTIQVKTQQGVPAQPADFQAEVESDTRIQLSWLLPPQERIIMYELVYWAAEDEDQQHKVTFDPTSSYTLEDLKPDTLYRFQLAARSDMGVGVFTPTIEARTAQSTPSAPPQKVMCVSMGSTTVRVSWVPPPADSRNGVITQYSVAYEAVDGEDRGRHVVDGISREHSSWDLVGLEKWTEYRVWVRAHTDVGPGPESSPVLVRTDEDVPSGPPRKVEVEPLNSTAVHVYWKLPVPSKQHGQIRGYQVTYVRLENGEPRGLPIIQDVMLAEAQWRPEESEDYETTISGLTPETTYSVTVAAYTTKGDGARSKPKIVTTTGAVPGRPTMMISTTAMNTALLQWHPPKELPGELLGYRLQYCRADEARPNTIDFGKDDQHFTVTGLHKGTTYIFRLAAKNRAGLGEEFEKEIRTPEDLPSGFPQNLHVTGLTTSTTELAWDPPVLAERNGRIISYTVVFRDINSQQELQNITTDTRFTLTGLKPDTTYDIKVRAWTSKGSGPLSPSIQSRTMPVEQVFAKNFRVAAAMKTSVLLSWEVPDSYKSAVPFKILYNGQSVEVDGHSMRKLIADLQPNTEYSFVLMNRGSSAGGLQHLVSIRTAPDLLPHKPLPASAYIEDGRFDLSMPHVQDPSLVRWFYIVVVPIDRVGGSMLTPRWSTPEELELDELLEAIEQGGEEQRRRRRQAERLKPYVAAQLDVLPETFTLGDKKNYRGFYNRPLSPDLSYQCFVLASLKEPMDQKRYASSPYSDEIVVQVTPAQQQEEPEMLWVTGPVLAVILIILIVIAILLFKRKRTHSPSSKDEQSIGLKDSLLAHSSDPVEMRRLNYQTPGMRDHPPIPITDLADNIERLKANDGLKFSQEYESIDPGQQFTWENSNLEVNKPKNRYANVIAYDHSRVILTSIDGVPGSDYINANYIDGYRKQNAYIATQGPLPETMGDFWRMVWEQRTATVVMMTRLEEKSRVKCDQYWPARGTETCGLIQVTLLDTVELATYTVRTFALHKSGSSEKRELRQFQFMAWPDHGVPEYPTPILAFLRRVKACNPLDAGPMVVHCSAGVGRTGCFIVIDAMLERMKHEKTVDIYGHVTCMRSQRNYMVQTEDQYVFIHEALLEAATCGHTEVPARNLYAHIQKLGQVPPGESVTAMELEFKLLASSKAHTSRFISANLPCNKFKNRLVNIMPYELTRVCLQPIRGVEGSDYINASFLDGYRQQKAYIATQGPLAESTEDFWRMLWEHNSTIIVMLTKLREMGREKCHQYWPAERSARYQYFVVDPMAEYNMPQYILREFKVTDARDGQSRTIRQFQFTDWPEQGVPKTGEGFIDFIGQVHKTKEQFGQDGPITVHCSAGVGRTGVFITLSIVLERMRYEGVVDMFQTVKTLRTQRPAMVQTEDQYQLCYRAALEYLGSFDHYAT
Tyrosine-protein phosphatase non-receptor type 6, sequence (P29350 whole entry): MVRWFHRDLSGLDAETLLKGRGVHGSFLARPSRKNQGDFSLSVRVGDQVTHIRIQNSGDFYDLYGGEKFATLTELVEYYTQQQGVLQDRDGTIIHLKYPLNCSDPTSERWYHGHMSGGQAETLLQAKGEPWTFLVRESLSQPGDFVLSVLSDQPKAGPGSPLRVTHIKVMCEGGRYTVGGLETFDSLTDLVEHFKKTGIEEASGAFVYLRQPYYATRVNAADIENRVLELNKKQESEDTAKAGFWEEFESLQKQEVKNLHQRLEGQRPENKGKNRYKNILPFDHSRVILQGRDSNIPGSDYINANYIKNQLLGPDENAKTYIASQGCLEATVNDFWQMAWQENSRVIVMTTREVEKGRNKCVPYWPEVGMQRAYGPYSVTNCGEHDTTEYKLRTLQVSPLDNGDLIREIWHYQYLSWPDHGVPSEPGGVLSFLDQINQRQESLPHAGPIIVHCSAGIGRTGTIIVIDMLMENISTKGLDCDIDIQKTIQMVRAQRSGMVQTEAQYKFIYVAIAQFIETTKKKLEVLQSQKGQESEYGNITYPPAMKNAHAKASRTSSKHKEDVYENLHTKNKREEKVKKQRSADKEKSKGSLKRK
Receptor-type tyrosine-protein phosphatase alpha, sequence (P18433 whole entry): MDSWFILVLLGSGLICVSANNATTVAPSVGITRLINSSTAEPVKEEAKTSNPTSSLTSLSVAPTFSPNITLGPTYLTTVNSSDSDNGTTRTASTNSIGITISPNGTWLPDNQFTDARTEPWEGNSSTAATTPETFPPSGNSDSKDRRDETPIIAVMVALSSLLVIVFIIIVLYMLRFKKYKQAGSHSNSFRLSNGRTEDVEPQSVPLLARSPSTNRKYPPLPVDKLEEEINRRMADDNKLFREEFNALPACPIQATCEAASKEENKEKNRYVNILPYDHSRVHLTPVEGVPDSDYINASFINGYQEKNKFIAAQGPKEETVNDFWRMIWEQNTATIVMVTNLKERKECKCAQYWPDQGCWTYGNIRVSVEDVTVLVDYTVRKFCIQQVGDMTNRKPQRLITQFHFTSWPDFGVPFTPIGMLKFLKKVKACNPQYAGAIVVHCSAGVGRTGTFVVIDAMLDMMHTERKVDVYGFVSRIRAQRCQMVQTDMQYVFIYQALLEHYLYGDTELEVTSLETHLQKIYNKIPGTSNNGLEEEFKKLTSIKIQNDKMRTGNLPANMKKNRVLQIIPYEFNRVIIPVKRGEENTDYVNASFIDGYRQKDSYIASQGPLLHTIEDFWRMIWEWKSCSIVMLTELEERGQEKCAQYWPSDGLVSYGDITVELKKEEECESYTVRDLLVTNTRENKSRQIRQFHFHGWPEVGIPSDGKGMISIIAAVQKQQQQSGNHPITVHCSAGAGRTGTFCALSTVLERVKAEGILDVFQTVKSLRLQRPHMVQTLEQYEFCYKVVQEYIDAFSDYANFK
Receptor-type tyrosine-protein phosphatase epsilon, sequence (P23469 whole entry): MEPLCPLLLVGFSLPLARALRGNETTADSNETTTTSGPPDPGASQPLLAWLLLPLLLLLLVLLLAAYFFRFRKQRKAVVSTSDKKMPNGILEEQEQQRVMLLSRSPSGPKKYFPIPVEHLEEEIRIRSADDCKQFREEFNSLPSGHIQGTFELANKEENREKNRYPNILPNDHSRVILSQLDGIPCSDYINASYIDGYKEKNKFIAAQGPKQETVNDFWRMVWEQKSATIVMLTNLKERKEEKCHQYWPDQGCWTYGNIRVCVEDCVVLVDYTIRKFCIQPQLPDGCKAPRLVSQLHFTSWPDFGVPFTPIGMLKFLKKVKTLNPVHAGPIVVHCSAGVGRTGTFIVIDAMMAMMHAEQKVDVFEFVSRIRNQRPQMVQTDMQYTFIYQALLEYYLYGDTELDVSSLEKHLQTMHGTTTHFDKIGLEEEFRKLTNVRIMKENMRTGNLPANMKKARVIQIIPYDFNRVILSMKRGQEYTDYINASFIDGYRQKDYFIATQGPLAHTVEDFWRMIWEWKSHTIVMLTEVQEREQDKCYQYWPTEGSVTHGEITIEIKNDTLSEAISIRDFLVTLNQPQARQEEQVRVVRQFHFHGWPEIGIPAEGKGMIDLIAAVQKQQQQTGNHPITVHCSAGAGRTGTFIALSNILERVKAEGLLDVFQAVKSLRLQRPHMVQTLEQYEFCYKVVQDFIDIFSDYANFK
RAC-alpha serine/threonine-protein kinase (Homo sapiens), sequence (P31749 whole entry): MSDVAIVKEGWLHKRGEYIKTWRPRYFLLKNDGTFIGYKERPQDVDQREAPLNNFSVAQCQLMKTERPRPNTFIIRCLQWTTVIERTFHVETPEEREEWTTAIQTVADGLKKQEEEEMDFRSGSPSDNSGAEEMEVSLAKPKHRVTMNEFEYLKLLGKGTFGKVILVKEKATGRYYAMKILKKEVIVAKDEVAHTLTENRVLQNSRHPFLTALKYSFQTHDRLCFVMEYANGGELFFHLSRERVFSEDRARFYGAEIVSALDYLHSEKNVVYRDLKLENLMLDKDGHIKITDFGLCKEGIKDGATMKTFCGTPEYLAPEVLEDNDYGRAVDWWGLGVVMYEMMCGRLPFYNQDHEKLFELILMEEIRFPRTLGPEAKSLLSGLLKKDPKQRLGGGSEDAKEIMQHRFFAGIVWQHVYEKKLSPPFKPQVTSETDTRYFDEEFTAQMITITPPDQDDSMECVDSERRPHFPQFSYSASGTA

In general, IC50 refers to the midpoint of a concentration-inhibition curve. With `CC1(C)CC[C@]2(CCCCC(=O)NC(Cc3ccc4c(c3)OCO4)C(=O)O)CC[C@]3(C)C(=CC[C@@H]4[C@@]5(C)CC[C@H](O)C(C)(C)[C@@H]5CC[C@]43C)[C@@H]2C1` (some centres undefined), the IC50 was 440 nM in assay [1]; 600 nM in [2]; 0.71 µM in assay [3]; > 40 µM in assay [4]; > 40 µM in assay [5]; > 40 µM in assay [6]. For the same compound, the Ratio in [7] was 2.
With `CC1(C)CC[C@]2(CCCCC(=O)N[C@@H](Cc3ccccc3)C(=O)O)CC[C@]3(C)C(=CC[C@@H]4[C@@]5(C)CC[C@H](O)C(C)(C)[C@@H]5CC[C@]43C)[C@@H]2C1`, the IC50 in assay [1] was 570 nM; in assay [2] it was 630 nM; in [3] it was 4.08 µM; in [4], > 40 µM; in assay [5], > 40 µM; in assay [6], > 40 µM. Further, the Ratio in assay [7] was found to be 2.
For the compound `CC1(C)CC[C@]2(CCCCC(=O)O)CC[C@]3(C)C(=CC[C@@H]4[C@@]5(C)CC[C@H](O)C(C)(C)[C@@H]5CC[C@]43C)[C@@H]2C1`, the IC50 in assay [1] is 1330 nM; in [2], 1110 nM; in assay [3] it was 5.2 µM; in assay [4] it was > 40 µM; in assay [5], > 40 µM; in assay [6], > 40 µM. Besides, the Ratio in assay [7] is 2.
Take `CC1(C)CC[C@]2(C(=O)O)CC[C@]3(C)C(=CC[C@@H]4[C@@]5(C)CC[C@H](O)C(C)(C)[C@@H]5CC[C@]43C)[C@@H]2C1` [OLEANOLIC_ACID]: the IC50 in [4], in assay [5] and in assay [6] was > 40 µM throughout.
As for `CC1(C)CC[C@]2(C(=O)O)CC[C@]3(C)C(=CC[C@@H]4[C@@]5(C)CC[C@H](OC(=O)CC(C)(C)C(=O)O)C(C)(C)[C@@H]5CC[C@]43C)[C@@H]2C1`, the IC50 in [1] is 2330 nM; in [2], 1380 nM; in assay [3], 12.4 µM; in assay [4] it was > 40 µM; in assay [5] it was > 40 µM; in assay [6] it was > 40 µM. The Ratio in assay [7] amounted to 2.
Take `CC1(C)CC[C@]2(CCCCC(=O)N[C@@H](Cc3ccccc3)C(=O)O)CC[C@]3(C)C(=CC[C@@H]4[C@@]5(C)CC[C@H](OCc6ccc(C(=O)O)cc6)C(C)(C)[C@@H]5CC[C@]43C)[C@@H]2C1`: the half-inhibitory concentration (IC50) in assay [1] was 150 nM; in [2], 160 nM; in [3] it was 0.89 µM; in [4], > 40 µM; in assay [5] it was > 40 µM; in assay [6], > 40 µM. In addition, the Ratio in assay [7] was found to be 2. The Activity entry is “Dose-dependent effect” in assay [8], “Dose-dependent effect” with L6 [10], 40% with L6 [11] and 20% in the assay on L6 [12]. In [9], the outcome was Active.
For the compound `CC1(C)CC[C@]2(C(=O)O)CC[C@]3(C)C(=CC[C@@H]4[C@@]5(C)CC[C@H](OCc6ccc(C(=O)O)cc6)C(C)(C)[C@@H]5CC[C@]43C)[C@@H]2C1`, the IC50 in assay [1] was 540 nM; in [2] it was 470 nM; in assay [3], 4.05 µM; in assay [4], > 40 µM; in assay [5] it was > 40 µM; in assay [6] it was > 40 µM. In addition, the Ratio in assay [7] worked out at 2.
With `CSCC[C@H](NC(=O)CCCC[C@]12CCC(C)(C)C[C@H]1C1=CC[C@@H]3[C@@]4(C)CC[C@H](O)C(C)(C)[C@@H]4CC[C@@]3(C)[C@]1(C)CC2)C(=O)O`, the IC50 in assay [1] was 550 nM; in assay [2] it was 750 nM.
`CC1(C)CC[C@]2(C(=O)N[C@@H](Cc3ccccc3)C(=O)O)CC[C@]3(C)C(=CC[C@@H]4[C@@]5(C)CC[C@H](O)C(C)(C)[C@@H]5CC[C@]43C)[C@@H]2C1`: the figures for the IC50 in [1] and in assay [3] were 3310 nM and 12.6 µM, respectively.
With `CC1(C)CC[C@]2(C(=O)O)CC[C@]3(C)C(=CC[C@@H]4[C@@]5(C)CC[C@H](OCc6ccccc6C(=O)O)C(C)(C)[C@@H]5CC[C@]43C)[C@@H]2C1`, the IC50 in assay [1] was 2720 nM; in assay [2], 2220 nM.
For `COc1ccc(CC(NC(=O)CCCC[C@]23CCC(C)(C)C[C@H]2C2=CC[C@@H]4[C@@]5(C)CC[C@H](O)C(C)(C)[C@@H]5CC[C@@]4(C)[C@]2(C)CC3)C(=O)O)cc1` (some centres undefined), the results for the IC50 in assay [1] and in assay [2] were 600 nM and 550 nM, respectively.
In the case of `C[C@H]1[C@H](C)CC[C@]2(C(=O)O)CC[C@]3(C)C(=CC[C@@H]4[C@@]5(C)CC[C@H](O)C(C)(C)[C@@H]5CC[C@]43C)[C@H]12` [URSOLIC ACID], the IC50 in assay [2] was 3330 nM; in [3], 25.8 µM; in [4] it was > 40 µM; in assay [5], > 40 µM; in assay [6] it was > 40 µM.
For the compound `C[C@H]1[C@H](C)CC[C@]2(C(=O)O)CC[C@]3(C)C(=CC[C@@H]4[C@@]5(C)C[C@@H](O)[C@H](O)C(C)(C)[C@@H]5CC[C@]43C)[C@H]12` [COROSOLIC ACID], the IC50 in assay [1] was 5490 nM; in assay [2], 11300 nM; in assay [3], 24.6 µM; in [4], > 40 µM; in assay [5], > 40 µM; in assay [6], > 40 µM. Also, the Ratio in [7] was determined as 2.
On to `COc1cc(CC(NC(=O)CCCC[C@]23CCC(C)(C)C[C@H]2C2=CC[C@@H]4[C@@]5(C)CC[C@H](O)C(C)(C)[C@@H]5CC[C@@]4(C)[C@]2(C)CC3)C(=O)O)cc(OC)c1` (some centres undefined), for which the values for the IC50 in assay [1] and in assay [2] were 630 nM and 850 nM, respectively.
As for `CC1(C)CC[C@]2(CCCCC(=O)NC(Cc3ccccc3Cl)C(=O)O)CC[C@]3(C)C(=CC[C@@H]4[C@@]5(C)CC[C@H](O)C(C)(C)[C@@H]5CC[C@]43C)[C@@H]2C1` (some centres undefined), the figures for the IC50 in assay [1] and in assay [2] were 560 nM and 550 nM, respectively.
As for `CC1(C)CC[C@]2(CCC(=O)O)CC[C@]3(C)C(=CC[C@@H]4[C@@]5(C)CC[C@H](O)C(C)(C)[C@@H]5CC[C@]43C)[C@@H]2C1`, the IC50 in assay [1] was 2100 nM; in [2], 2770 nM; in assay [3] it was 27.4 µM; in [4], > 40 µM; in assay [5], > 40 µM; in assay [6] it was > 40 µM. Moreover, in assay [7], the Ratio came to 2.
Take `C[C@H]1[C@H](C)CC[C@]2(C(=O)O)CC[C@]3(C)C(=CC[C@@H]4[C@@]5(C)C[C@@H](O)[C@H](O)[C@@](C)(CO)[C@@H]5[C@H](O)C[C@]43C)[C@H]12` [MADECASSIC ACID]: the IC50 in assay [1] was 12400 nM; in assay [2], > 20000 nM.
For the compound `COc1ccc(CC(NC(=O)CCCC[C@]23CCC(C)(C)C[C@H]2C2=CC[C@@H]4[C@@]5(C)CC[C@H](O)C(C)(C)[C@@H]5CC[C@@]4(C)[C@]2(C)CC3)C(=O)O)cc1OC` (some centres undefined), the results for the IC50 in assay [1] and in assay [2] were 820 nM and 700 nM, respectively.
For `C=C1CC[C@]2(C)[C@H]3CC=C4[C@@H]5CC(C)(C)CC[C@]5(C(=O)O)CC[C@@]4(C)[C@]3(C)CC[C@H]2C1(C)C`, in that order: 2850 nM and 2530 nM.
For `CC1(C)CC[C@]2(C)CC[C@]3(C)[C@H](CC[C@@H]4[C@@]5(C)CC[C@H](O)C(C)(C)[C@@H]5CC[C@]43C)[C@@H]2C1`, the IC50 in [1] and in [2] was > 20000 nM throughout.
